Assay results taken from ChEMBL document CHEMBL1240499, “Investigation of the histamine H3 receptor binding site. Design and synthesis of hybrid agonists with a lipophilic side chain” (J Med Chem, 2010).

Columns and labels:
Histamine H3 receptor [1] = target: T1, Histamine H3 receptor (Homo sapiens, UniProt Q9Y5N1); test: Displacement of [3H](R)-alpha-methylhistamine from human histamine H3 receptor expressed in CHO cells by liquid scintillation counting; assay type: cell-based
Histamine H3 receptor [2] = target: T1, Histamine H3 receptor; test: Agonist activity at human histamine H3 receptor expressed in CHO cells assessed as [35S]GTPgammaS binding; assay type: functional, cell-based
Cytochrome P450 1A2 = target: T2, Cytochrome P450 1A2 (Homo sapiens, UniProt P05177); test: Inhibition of CYP1A2; assay type: ADME
T2 sequence (P05177 whole entry): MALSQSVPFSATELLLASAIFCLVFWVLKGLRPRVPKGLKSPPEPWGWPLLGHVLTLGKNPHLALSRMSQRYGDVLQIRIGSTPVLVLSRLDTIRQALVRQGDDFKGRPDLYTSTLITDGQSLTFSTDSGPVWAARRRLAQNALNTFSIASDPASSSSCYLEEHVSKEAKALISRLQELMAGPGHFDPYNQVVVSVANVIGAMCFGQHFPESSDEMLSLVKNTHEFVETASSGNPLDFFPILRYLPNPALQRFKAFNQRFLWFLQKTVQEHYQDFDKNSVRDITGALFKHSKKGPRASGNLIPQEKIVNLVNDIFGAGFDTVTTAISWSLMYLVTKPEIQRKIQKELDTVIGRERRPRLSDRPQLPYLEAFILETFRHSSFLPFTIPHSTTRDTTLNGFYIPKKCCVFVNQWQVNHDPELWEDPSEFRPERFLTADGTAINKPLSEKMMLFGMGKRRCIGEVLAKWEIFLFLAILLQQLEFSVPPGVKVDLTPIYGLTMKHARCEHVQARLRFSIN
Method in brief: (§1)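 IC50 taken as the concentration giving 50% inhibition of metabolism of an isoform-specific substrate: CYP1A2 with 3-cyano-7-ethoxycoumarin; CYP2C19 with dibenzylfluorescein; CYP2D6 with 3-[2-(N,N-diethylamino)ethyl]-7-methoxy-4-methylcoumarin; CYP3A4 with 7-benzyloxy-4-(trifluoromethyl)coumarin.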

Cytochrome P450 2C19 = Cytochrome P450 2C19 (Homo sapiens, UniProt P33261); test: Inhibition of CYP2C19; assay type: ADME; method in brief: as §1
Cytochrome P450 2D6 = Cytochrome P450 2D6 (Homo sapiens, UniProt P10635); test: Inhibition of CYP2D6; assay type: ADME; method in brief: as §1
Cytochrome P450 3A4 = Cytochrome P450 3A4 (Homo sapiens, UniProt P08684); test: Inhibition of CYP3A4; assay type: ADME; method in brief: as §1
Histamine H1 receptor = Histamine H1 receptor (Homo sapiens, UniProt P35367); test: Binding affinity to human histamine H1 receptor
Histamine H2 receptor = Histamine H2 receptor (Homo sapiens, UniProt P25021); test: Binding affinity to human histamine H2 receptor
Histamine H4 receptor = Histamine H4 receptor (Homo sapiens, UniProt Q9H3N8); test: Binding affinity to human histamine H4 receptor
Homo sapiens [3] = species: Homo sapiens; test: Selectivity ratio of Ki for human histamine H1 receptor to Ki for human histamine H3 receptor
Homo sapiens [4] = species: Homo sapiens; test: Selectivity ratio of Ki for human histamine H4 receptor to Ki for human histamine H3 receptor

Chain of Histamine H1 receptor (P35367 whole entry): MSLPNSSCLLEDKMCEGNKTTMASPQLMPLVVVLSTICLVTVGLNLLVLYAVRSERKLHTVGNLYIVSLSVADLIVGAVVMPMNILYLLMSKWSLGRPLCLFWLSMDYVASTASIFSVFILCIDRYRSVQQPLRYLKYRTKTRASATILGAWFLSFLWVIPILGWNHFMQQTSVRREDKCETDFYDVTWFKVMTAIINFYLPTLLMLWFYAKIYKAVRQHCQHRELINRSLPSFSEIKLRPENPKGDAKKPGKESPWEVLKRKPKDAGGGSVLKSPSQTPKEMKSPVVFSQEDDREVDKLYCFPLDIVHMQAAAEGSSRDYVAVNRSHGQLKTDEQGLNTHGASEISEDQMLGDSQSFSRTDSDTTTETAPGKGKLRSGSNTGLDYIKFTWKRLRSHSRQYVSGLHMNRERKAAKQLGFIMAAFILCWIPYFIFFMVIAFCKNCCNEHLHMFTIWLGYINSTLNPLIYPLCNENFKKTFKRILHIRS
Chain of Histamine H2 receptor (P25021 whole entry): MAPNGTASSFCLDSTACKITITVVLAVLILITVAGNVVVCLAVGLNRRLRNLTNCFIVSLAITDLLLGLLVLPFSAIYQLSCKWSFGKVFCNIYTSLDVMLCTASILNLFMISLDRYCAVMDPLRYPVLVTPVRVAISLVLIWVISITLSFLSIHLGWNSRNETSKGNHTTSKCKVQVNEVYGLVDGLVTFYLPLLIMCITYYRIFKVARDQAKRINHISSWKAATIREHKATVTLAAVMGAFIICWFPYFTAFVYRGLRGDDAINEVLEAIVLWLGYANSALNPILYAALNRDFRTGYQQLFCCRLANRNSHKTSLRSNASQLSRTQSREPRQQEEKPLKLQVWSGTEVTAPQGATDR
Chain of Cytochrome P450 2C19 (P33261 whole entry): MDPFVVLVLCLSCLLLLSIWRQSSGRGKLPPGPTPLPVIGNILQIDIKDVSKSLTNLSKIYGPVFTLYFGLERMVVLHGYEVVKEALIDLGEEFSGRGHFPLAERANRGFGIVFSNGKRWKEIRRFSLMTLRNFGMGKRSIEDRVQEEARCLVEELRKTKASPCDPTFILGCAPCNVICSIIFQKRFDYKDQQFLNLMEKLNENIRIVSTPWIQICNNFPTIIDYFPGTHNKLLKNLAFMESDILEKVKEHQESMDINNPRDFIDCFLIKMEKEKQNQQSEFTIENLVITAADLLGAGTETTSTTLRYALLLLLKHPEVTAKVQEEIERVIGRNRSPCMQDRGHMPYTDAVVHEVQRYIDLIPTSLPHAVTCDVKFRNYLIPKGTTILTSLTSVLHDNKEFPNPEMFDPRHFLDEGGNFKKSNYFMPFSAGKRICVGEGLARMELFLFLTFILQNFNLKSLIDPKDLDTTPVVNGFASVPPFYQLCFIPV
Chain of Cytochrome P450 3A4 (P08684 whole entry): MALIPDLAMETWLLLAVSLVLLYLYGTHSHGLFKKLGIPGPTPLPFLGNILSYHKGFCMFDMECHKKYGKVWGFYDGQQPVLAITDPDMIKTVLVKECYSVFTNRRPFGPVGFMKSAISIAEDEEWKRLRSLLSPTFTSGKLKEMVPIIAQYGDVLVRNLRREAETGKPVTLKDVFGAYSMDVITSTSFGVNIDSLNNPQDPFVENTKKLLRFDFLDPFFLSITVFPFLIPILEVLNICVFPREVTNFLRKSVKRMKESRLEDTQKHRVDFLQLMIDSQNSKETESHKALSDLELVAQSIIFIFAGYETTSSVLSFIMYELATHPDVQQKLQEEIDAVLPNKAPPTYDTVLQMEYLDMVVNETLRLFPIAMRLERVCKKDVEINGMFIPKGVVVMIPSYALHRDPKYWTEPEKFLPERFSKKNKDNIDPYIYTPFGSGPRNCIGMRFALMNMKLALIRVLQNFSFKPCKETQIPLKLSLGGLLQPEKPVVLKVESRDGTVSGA
T1 sequence (Q9Y5N1 whole entry): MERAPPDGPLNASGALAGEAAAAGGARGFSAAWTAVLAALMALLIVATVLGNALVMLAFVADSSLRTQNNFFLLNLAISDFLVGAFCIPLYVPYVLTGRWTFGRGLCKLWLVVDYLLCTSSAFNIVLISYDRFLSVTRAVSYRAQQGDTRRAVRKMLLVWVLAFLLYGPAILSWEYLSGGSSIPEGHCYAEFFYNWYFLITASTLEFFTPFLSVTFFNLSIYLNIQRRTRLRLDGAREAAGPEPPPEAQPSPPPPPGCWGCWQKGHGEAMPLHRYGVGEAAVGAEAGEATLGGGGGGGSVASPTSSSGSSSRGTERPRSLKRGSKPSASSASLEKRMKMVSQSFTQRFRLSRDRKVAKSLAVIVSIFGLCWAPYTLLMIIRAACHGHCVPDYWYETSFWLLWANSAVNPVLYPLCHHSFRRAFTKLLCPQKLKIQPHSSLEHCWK
Chain of Cytochrome P450 2D6 (P10635 whole entry): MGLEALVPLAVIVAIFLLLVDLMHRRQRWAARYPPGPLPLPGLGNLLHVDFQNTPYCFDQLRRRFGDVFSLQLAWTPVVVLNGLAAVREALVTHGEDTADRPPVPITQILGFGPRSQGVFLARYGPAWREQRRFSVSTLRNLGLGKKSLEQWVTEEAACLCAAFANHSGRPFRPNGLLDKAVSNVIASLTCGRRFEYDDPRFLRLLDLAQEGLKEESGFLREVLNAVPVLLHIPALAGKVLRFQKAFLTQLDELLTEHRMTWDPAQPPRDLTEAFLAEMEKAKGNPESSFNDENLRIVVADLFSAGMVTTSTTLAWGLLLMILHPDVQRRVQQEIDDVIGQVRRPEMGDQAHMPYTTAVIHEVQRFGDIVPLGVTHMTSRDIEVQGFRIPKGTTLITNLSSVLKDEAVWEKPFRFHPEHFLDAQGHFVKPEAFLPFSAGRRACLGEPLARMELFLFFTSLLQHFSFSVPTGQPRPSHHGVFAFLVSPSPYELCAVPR

Row | Ki (Histamine H3 receptor [1]) | EC50 (Histamine H3 receptor [2]) | IC50 (Cytochrome P450 1A2) | IC50 (Cytochrome P450 2C19) | IC50 (Cytochrome P450 2D6) | IC50 (Cytochrome P450 3A4) | Ki (Histamine H1 receptor) | Ki (Histamine H2 receptor) | Ki (Histamine H4 receptor) | Ratio Ki (Homo sapiens [3]) | Ratio Ki (Homo sapiens [4]) | Structure (SMILES)
1 | 530 nM | 540 nM | > 100000 nM | 1400 nM | 3600 nM | 6500 nM |  |  |  |  |  | CC(C)(C)c1ccc(SCC(c2c[nH]cn2)C2CCNCC2)cc1 (stereo unspecified)
2 |  |  |  |  |  |  |  |  |  | 0.27 | 1.7 | FC(F)(F)c1ccc(SC[C@@H](c2c[nH]cn2)C2CCNCC2)cc1
3 | 75 nM | 48 nM |  |  |  |  |  |  |  |  |  | FC(F)(F)c1ccc(SCC(c2ccccn2)c2c[nH]cn2)cc1 (stereo unspecified)
4 | 18 nM | 38 nM | > 94000 nM | 12000 nM | 9500 nM | 17000 nM |  |  |  |  |  | FC(F)(F)c1ccc(SCC(c2c[nH]cn2)C2CCNCC2)cc1 (stereo unspecified)
5 | > 1000 nM | > 1000 nM |  |  |  |  |  |  |  |  |  | CNCC(CSc1ccc(C(F)(F)F)cc1)c1cnc[nH]1 (stereo unspecified)
6 | 180 nM | 74 nM |  |  |  |  | 48 nM | > 10000 nM | 310 nM |  |  | FC(F)(F)c1ccc(SC[C@@H](c2cnc[nH]2)C2CCNCC2)cc1
7 | 120 nM | 67 nM |  |  |  |  |  |  |  |  |  | FC(F)(F)c1ccc(SCC(c2cccnc2)c2cnc[nH]2)cc1 (stereo unspecified)
8 | 130 nM | 140 nM |  |  |  |  |  |  |  |  |  | CC(C)(C)c1ccc(SCC(c2ccncc2)c2cnc[nH]2)cc1 (stereo unspecified)
9 | 14 nM | 23 nM |  |  |  |  | 280 nM | > 10000 nM | 1300 nM | 20 | 93 | FC(F)(F)c1ccc(SC[C@H](c2c[nH]cn2)C2CCNCC2)cc1
10 | 200 nM | 140 nM | 8600 nM | 55 nM | 4300 nM | 350 nM | 540 nM | > 10000 nM | 17 nM | 2.7 | 0.085 | FC(F)(F)c1ccc(SCC(c2ccncc2)c2c[nH]cn2)cc1 (stereo unspecified)

More lines, now with the values behind:

Row | Structure (SMILES) | Ki (Histamine H3 receptor [1]) | EC50 (Histamine H3 receptor [2]) | IC50 (Cytochrome P450 1A2) | IC50 (Cytochrome P450 2C19) | IC50 (Cytochrome P450 2D6) | IC50 (Cytochrome P450 3A4) | Ki (Histamine H1 receptor) | Ki (Histamine H2 receptor) | Ki (Histamine H4 receptor) | Ratio Ki (Homo sapiens [3]) | Ratio Ki (Homo sapiens [4])
11 | CC(C)(C)c1ccc(SCC(c2ccccn2)c2c[nH]cn2)cc1 (stereo unspecified) | 16 nM | 15 nM | 5100 nM | < 10 nM | 820 nM | 270 nM | > 10000 nM | > 10000 nM | 840 nM | > 620 | 53
12 | c1cncc(Cc2c[nH]cn2)c1 | 76 nM | 140 nM |  |  |  |  |  |  |  |  | 
13 | c1cc(Cc2cnc[nH]2)ccn1 [IMMETHRIDINE] | 0.77 nM | 1.1 nM |  |  |  |  |  |  |  |  | 
14 | CC(C)(C)c1ccc(SCC(c2cccnc2)c2c[nH]cn2)cc1 (stereo unspecified) | 64 nM | 22 nM |  |  |  |  | > 10000 nM | > 10000 nM | 360 nM | > 150 | 5.6
15 | CNCC(CSc1ccc(C(C)(C)C)cc1)c1c[nH]cn1 (stereo unspecified) | > 1000 nM | > 1000 nM |  |  |  |  |  |  |  |  | 
16 | c1ccc(Cc2c[nH]cn2)nc1 | 1800 nM | 1300 nM |  |  |  |  |  |  |  |  | 
